ADAM17 inh – ADAM17 inhibition, QFRET primary screen; recombinant ADAM17, EDANS/DABCYL FRET peptide cleavage; inhibition, % at 6.95 µM; 370,000 tested, 0.83% active; AID 720648;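 active = inhibition above the mean of compounds lying between control limits plus 3 SD, set per campaign, cut at about 8.5% in these data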
PLCg1 inh – PLC-gamma1 (human) inhibition, primary screen; purified PLC-gamma1, fluorogenic substrate, fluorescence; inhibition, % at 12.2 µM; 370,000 tested, 0.84% active; AID 720700; in the data active = inhibition above about 9.5%
Tn7 DDE FP – inhibitors of Tn7 peptide binding to human fibrin DD(E); P02675; FP displacement of FITC-Tn7 peptide from fibrin DD(E); 0% = median of compound wells per plate; inhibition, % at 8.3 µM; 370,000 tested, 0.13% active; AID 720508;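 active = inhibition above the mean of compounds falling within the control limits plus 3 SD of them, cut at about 14% in these data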
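Assay system: human fibrin DD(E) protein / Input: 2 µM fibrin DD(E) / Benchmarks: high control of 10 µM Aha-Tn7 peptide / Measured by: fluorescence polarization of the labelled Tn7 tracer / Medium: Tris buffer with calcium and detergent, pH 7.8 / Timing: 10 min compound pre-incubation, 3 h probe incubation at room temperature / Repeats: one replicate per compound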
DDE Tn6 FP inh – DD(E)-Tn6 binding inhibition, primary FP screen | P02675 | Fibrin DD(E) TRITC-Tn6 fluorescence polarization displacement | inhibition, % at 8.3 µM | 370,000 tested, 0.21% active | AID 720509;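 active = inhibition above a per-campaign cutoff: mean of compounds within control limits plus 3 SD, cut at about 15% in these data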
PLC-beta3 inh – PLC-beta3 (human) inhibition, primary screen. Purified PLC-beta3, fluorogenic substrate, fluorescence. Q01970. 370,000 tested, 0.18% active. inhibition, % at 12.2 µM; in the data active = inhibition above about 11%
ADAM10 inh – ADAM10 inhibition, QFRET primary screen. 370,000 tested, 0.62% active. O14672. AID 720582. recombinant ADAM10, EDANS/DABCYL FRET peptide cleavage, 3 h. inhibition, % at 7 µM;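 active = inhibition above a per-campaign cutoff equal to the mean of compounds falling between control-based bounds plus 3 SD, cut at about 20% in these data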
ADAM10 confirm – confirmation of inhibitors of human ADAM10. ADAM10 QFRET peptide cleavage, EDANS fluorescence. AID 743208. inhibition, % at 6.95 µM. 2,100 tested, 1% active. shares compounds with ADAM10 inh;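 active = inhibition above about 20% chosen separately for each screening run, limit read from the data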
ADAM17 ctr – ADAM17 inhibition, counter-screen for ADAM10 exosite hits | shares compounds with ADAM10 inh | ADAM17 QFRET peptide cleavage, EDANS fluorescence | inhibition, % at 6.95 µM | 2,100 tested, 0.5% active;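 active = mean triplicate inhibition above the solvent-only control wells' mean plus 3 SD, cut at about 12% in these data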
ADAM10 ctr – ADAM10 inhibition, counter-screen for ADAM17 exosite hits; inhibition, % at 6.95 µM; shares compounds with ADAM17 inh; 2,900 tested, 47% active; recombinant ADAM10, EDANS/DABCYL FRET peptide cleavage, 3 h;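 active = mean inhibition over the triplicate runs exceeds the activity threshold set in the earlier primary screen, cut at about 20% in these data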
ADAM17 confirm – confirmation of inhibitors of human ADAM17; inhibition, % at 6.95 µM; AID 743257; shares compounds with ADAM17 inh; recombinant ADAM17, EDANS/DABCYL QFRET peptide cleavage; 2,900 tested, 65% active;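 active = mean inhibition across replicates above the hit cutoff set in the primary screen, cut at about 8.5% in these data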
Each line names hits and unclear results; the compound was inactive in the other large screens (follow-up assays come after a bar, where shown). Hits are enriched below; roughly 2.3% of the tested compounds scored in any of these assays.

O=C1CC(N(CCc2ccccc2)C(=S)Nc2cc(Cl)ccc2Cl)C(=O)N1c1c(Cl)cccc1Cl (centres undefined)	ADAM17 inh 12, ADAM10 inh 21 | ADAM10 confirm inactive | ADAM17 ctr inactive | ADAM10 ctr 24 | ADAM17 confirm 13
CCN(CC)C(=O)O[C@H]1CC[C@@]23CCCN2C(=O)CCC[C@H]3C1	none
Nc1cccc(Oc2c(F)c(F)c(Oc3cccc(N)c3)c(F)c2F)c1	ADAM17 inh 9.2, ADAM10 inh 23 | ADAM10 confirm inactive | ADAM17 ctr inactive | ADAM10 ctr 41 | ADAM17 confirm 20
OC(c1cccc(Cl)c1)c1ncc(-c2ccc(Oc3ccccc3)cc2)[nH]1 (centres undefined)	ADAM17 inh 11, ADAM10 inh 25 | ADAM10 confirm inactive | ADAM17 ctr inactive | ADAM10 ctr 42 | ADAM17 confirm 21
COC(=O)[C@]12C[C@H](CC(=O)N3CCN(C(=O)c4ccco4)CC3)C(=O)N(Cc3ccco3)C1=C[C@H](C1CCCC1)O[C@@H]2C	none
O=c1c([N+](=O)[O-])c(Cl)c2ccccc2n1Cc1ccccc1	none
Cc1ccc(S(=O)(=O)Nc2ccc(-c3csc(-c4ccccc4)n3)cc2)cc1	ADAM17 inh 15.5, ADAM10 inh 31.1 | ADAM10 confirm inactive | ADAM17 ctr inactive | ADAM10 ctr 24.1 | ADAM17 confirm 19.8
Cc1ccc(-c2cc(-c3ccc(C)cc3O)[nH]n2)cc1	ADAM17 inh 12, ADAM10 inh 33 | ADAM10 confirm inactive | ADAM17 ctr inactive | ADAM10 ctr 25 | ADAM17 confirm 14
NC(=O)[C@@H]1CC2(CC(c3cccc(NC(=O)COc4ccc(Cl)cc4)c3)=NO2)CN1C(=O)COc1ccc(Cl)cc1 (some centres undefined)	none
Cc1cccc(CC(=O)NCCn2c(C)cc3ccccc32)c1	none
CCCCNC(=O)C[C@H]1C[C@@]2(C(=O)OC)C(=C[C@H](C(C)(C)C)O[C@@H]2C)N(Cc2cccc3ccccc23)C1=O	ADAM17 inh 14.6, ADAM10 inh 29.2 | ADAM10 confirm inactive | ADAM17 ctr inactive | ADAM10 ctr 26.2 | ADAM17 confirm 16.6
Cc1ccc(S(=O)(=O)N2[C@H](c3ccccc3)CC(=O)[C@@H]3CN(S(=O)(=O)c4ccccc4C)[C@H](c4ccccc4)C[C@@H]32)cc1	none
CSc1ccc(SC2CN(Cc3ccc(C)cc3)S(=O)(=O)C2)cc1 (centres undefined)	none
C=CCC[C@H](Cc1ccc(F)cc1)C(=O)OC[C@@H](Cc1c[nH]c2ccccc12)NC(=O)[C@@H](CC=C)CC(=O)N[C@@H](CO)Cc1ccccc1	ADAM17 inh 11.3, ADAM10 inh 22.5 | ADAM10 confirm inactive | ADAM17 ctr inactive | ADAM10 ctr inactive | ADAM17 confirm inactive
O=C(NCC1CCCO1)c1nn2c(c1Cl)NC(c1ccc(F)cc1)CC2C(F)(F)F (centres undefined)	none
NC(=O)[C@@H]1CC2(CC(c3cccc(NC(=O)CC(c4ccccc4)c4ccccc4)c3)=NO2)CN1C(=O)c1ccc(Cl)cc1 (some centres undefined)	ADAM17 inh 11, ADAM10 inh 23 | ADAM10 confirm inactive | ADAM17 ctr inactive | ADAM10 ctr 45 | ADAM17 confirm 21
COc1ccnc2c1c(=O)n(Cc1ccccc1Cl)c(=O)n2C	none
COc1ccc(NS(=O)(=O)c2cccc(NC(=O)CCC(=O)c3ccc(Cl)cc3)c2)cc1	ADAM17 inh 14, ADAM10 inh 30 | ADAM10 confirm inactive | ADAM17 ctr inactive | ADAM10 ctr 34 | ADAM17 confirm 19
Cc1ccc(Cn2cc(CN(C3CC3)S(=O)(=O)c3ccccc3Br)nn2)cc1	none
O=C(CCc1c[nH]c2ccccc12)OCc1ccc(Br)cc1	ADAM17 inh 11.5, ADAM10 inh 23.1 | ADAM10 confirm inactive | ADAM17 ctr inactive | ADAM10 ctr inactive | ADAM17 confirm 10.8
COc1ccc(Cn2cc(CN3CC=CS3(=O)=O)nn2)cc1	none
O=C1NC[C@H](CC2CCCCC2)N(CCc2cccc3ccccc23)C1=O	none
O=C(/C=C1\NC2(CCCC2)Cc2ccccc21)C(=O)N/N=C/c1ccc(O)c(O)c1	ADAM17 inh 12, ADAM10 inh 22 | ADAM10 confirm inactive | ADAM17 ctr inactive | ADAM10 ctr inactive | ADAM17 confirm 9.4
COc1ccc(NC(=O)Nc2ccc3c(c2)C(=O)N([C@@H](C)CO)C[C@@H](C)[C@@H](CN(C)S(=O)(=O)c2cccs2)O3)cc1	ADAM17 inh 8.8, ADAM10 inh 21 | ADAM10 confirm inactive | ADAM17 ctr inactive | ADAM10 ctr inactive | ADAM17 confirm 12
Cc1cc(C)cc(NC(=O)N2CCC(c3nc4ccc(Cl)cc4[nH]3)CC2)c1	none
COc1ccc(N2CC(C(=O)Nc3ccc(S(=O)(=O)N4CCCC4)cc3)CC2=O)cc1 (centres undefined)	none
O=C(NNc1ccccc1Br)C(O)(c1cccc(C(F)(F)F)c1)c1cccc(C(F)(F)F)c1	ADAM17 inh 25.1, ADAM10 inh 48.6 | ADAM10 confirm inactive | ADAM17 ctr inactive | ADAM10 ctr 52.2 | ADAM17 confirm 23.4
Cc1ccc(NC(=O)c2cc3c(s2)CCCC3)cc1S(=O)(=O)Nc1ccccc1Cl	ADAM17 inh 15.9, ADAM10 inh 24.5 | ADAM10 confirm 52.0 | ADAM17 ctr 14.6 | ADAM10 ctr 22.4 | ADAM17 confirm 15.4
COc1ccc(-n2c(SC/C=C/c3ccccc3)nnc2-c2cccs2)cc1	none
C[C@H]1[C@@H](NCc2ccccc2)CC[C@@]23CCCN2C(=O)CCC[C@@H]13	none

Screening data deposited in PubChem by The Scripps Research Institute Molecular Screening Center.
